Compound activity (PubChem)
The list is not random: actives were taken first. Their share in the collection is about 1.5%.
NR2E3 ag-1: inhibitors of NR2E3-RetCOR corepressor binding, primary screen, NR2E3 agonist project, biochemical, TR-FRET, GST-NR2E3, biotin-RetCOR; AID 2300, 2010; inhibition of corepressor binding, % at 4.78 µM; 1536-well; Photoreceptor-specific nuclear receptor (Homo sapiens), Q9Y5X4; actives 0.12% (n = 320,000);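 active means percent inhibition above the cutoff of mean plus 3 SD of all tested compounds, set per screening campaign, cut at about 20% in these data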;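 further: 0% = DMSO wells and 100% = biotin wells as full block of FRET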
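Material: NR2E3–RetCOR corepressor complex / Amount: 1.35 nM GST-NR2E3 / Medium: Tris pH 7.5 / Compound: single nominal compound dose of 4.8 µM / Incubation: 5 h at 4 °C / Technique: TR-FRET, Eu(K)-anti-GST donor, streptavidin-D2 acceptor, ex 340, em 617/671 nm / Read-out basis: percent loss of FRET ratio relative to control wells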
GASC-1 inh: inhibitors of GASC-1 histone demethylase, primary screen, biochemical, fluorescence, DELFIA europium | GST-JMJD2C(1-420) H3K9me3 demethylation | actives 0.069% (n = 330,000) | AID 2099, 2009 | Lysine-specific demethylase 4C (Homo sapiens), Q9H3R0 | inhibition, % at 2.35 µM;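 active means more than half of a compound's replicate wells show inhibition beyond 50%, single wells judged on their own value; inconclusive means some, but no more than half, of replicates pass 50% inhibition; inactive means no replicate passes 50% inhibition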;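 further: signal counts dimethyl H3K9 product captured on neutravidin plate; 0% = median of DMSO wells and 100% = 0.3 times that DMSO median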
Target sequence (Q9H3R0 1-420 limits assumed): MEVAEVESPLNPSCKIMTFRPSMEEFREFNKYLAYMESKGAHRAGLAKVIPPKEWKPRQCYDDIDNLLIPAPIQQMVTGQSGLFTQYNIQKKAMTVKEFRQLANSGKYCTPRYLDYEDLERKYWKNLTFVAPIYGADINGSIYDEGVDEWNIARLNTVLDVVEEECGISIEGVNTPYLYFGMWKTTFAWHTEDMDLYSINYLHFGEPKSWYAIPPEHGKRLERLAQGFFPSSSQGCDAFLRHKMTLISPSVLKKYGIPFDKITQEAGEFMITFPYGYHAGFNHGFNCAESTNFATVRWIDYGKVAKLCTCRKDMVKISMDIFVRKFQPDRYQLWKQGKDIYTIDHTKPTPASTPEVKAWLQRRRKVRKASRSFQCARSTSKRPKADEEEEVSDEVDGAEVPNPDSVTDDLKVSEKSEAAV
697 NFkB inh: inhibitors of PMA/ionomycin-induced NF-kB reporter, 697 cells, primary screen, B-cell NF-kB inhibitor project, cell-based, luminescence, uHTS; 697 B-cell NF-kB luciferase reporter, 16 h; inhibition, % at 4 µM; actives 0.33% (n = 330,000); in the data active means inhibition above about 35%
GalR3 antag: GalR3 antagonists in HEK293 cells, primary screen, cell-based, fluorescence readout; Galanin receptor type 3 (Homo sapiens), O60755; inhibition, % at 3 µM; HEK293 GalR3-CNG cAMP membrane potential fluorescence; galR3 body fused to GalR1 C-terminus; actives 0.44% (n = 360,000);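 active means inhibition above the screen-wide average plus 3 SD, cut at about 13% in these data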;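 further: forskolin and galanin both at EC90 stimulate the cells; cAMP rise reported by CNG channel membrane potential dye signal; 0% = forskolin plus galanin with DMSO and 100% = forskolin alone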
Target sequence (O60755 1-299 limits assumed): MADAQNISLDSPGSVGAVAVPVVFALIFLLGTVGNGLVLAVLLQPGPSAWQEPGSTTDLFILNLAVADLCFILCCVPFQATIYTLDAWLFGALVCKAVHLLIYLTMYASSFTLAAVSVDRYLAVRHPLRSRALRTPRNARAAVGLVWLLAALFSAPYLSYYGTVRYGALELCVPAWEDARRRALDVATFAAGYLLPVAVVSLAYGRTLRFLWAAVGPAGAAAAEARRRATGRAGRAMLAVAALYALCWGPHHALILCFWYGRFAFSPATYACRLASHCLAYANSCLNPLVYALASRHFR
NR2E3 ag-2: NR2E3 agonists in two-hybrid cells, primary screen, cell-based, luminescence, CHO-S, Gal4-NCOR/VP16-NR2E3; luciferase; inhibition of corepressor binding, % at 3.98 µM; actives 0.35% (n = 360,000); AID 602229, 2012;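 active means inhibition above the mean of all tested compounds plus 3 SD, cut at about 70% in these data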;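 further: 0% = DMSO with NR2E3 transfected cells and 100% = cells lacking NR2E3 construct; higher means lower luciferase signal from less NR2E3 corepressor binding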
Jurkat NFkB inh: inhibitors of induced NF-kB luciferase reporter, primary screen, TCR NF-kB activation inhibitor project, cell-based, luminescence, uHTS. Jurkat, PMA/ionomycin-induced NF-kB luciferase reporter. inhibition, % at 4 µM. actives 0.53% (n = 330,000). AID 435003, 2010; in the data active means inhibition above about 50%
697 NFkB conf: PMA/ionomycin-induced NF-kB reporter inhibitors, 697 retest, confirmation, B-cell NF-kB inhibitor project, cell-based, luminescence, single concentration; shares compounds with 697 NFkB inh; 697 B-cell NF-kB luciferase, 16 h; inhibition, % at 4 µM; actives 35% (n = 2,000); in the data active means inhibition mostly above about 28%, no sharp cut-off; inactive means mostly below about 22%
An asterisk follows results filed as active; i = inactive; ? = inconclusive; / = no result given.

SMILES | NR2E3 ag-1 | GASC-1 inh | 697 NFkB inh | GalR3 antag | NR2E3 ag-2 | Jurkat NFkB inh | 697 NFkB conf
CN(C)c1cc[n+](Cc2c(Cl)cccc2Cl)cc1 | -0.7 | 4.6 | 45.4* | -0.7 | -12.2 | 47.0 | 38.5*
C[C@@H]1CN([C@H](C)CO)C(=O)CCCn2nncc2CO[C@H]1CN(C)C(=O)Nc1ccc2c(c1)OCCO2 | / | / | / | -3.2 | / | / | /
Cc1nonc1C(=O)N1CCCC(Nc2ccc(C(C)C)cc2)C1 (stereo not drawn) | -1.2 | -7.4 | 11.2 | -1.2 | -0.3 | 6.5 | /
O=C(CCCl)Nc1nc2c(s1)CCc1ccccc1-2 | 0.7 | 10.6 | -266.1 | -11.6 | 6.0 | 23.2 | -15.3
O=C(c1ccc2c(=O)n(-c3ccccc3)c(=S)[nH]c2c1)N1CCCCC1 | 1.5 | 26.3 | 38.2* | -8.4 | 10.6 | 7.3 | -28.4
Cc1noc(C)c1CCC(=O)Nc1cc(C(=O)O)ccc1Cl | / | / | / | -8.0 | -10.1 | / | /
CC(C)c1ccc(NC(=O)[C@H](Cc2c[nH]c3ccccc23)NC(=O)[C@@H]2Cc3ccccc3CN2)cc1 | 1.9 | -47.9 | i | -6.8 | -7.6 | -35.1 | -91.6
CCn1c(SC)nnc1C1CCCN(CC(=O)Nc2ccccc2N2CCOCC2)C1 (stereo not drawn) | -0.5 | -6.2 | -1.5 | -6.6 | -9.1 | -16.4 | /
CCOC(=O)c1cc2c(=O)n3ccccc3nc2n(C)c1=NC(=O)c1c(-c2c(F)cccc2Cl)noc1C | 2.2 | -3.0 | 48.5* | -4.5 | 1.3 | -15.5 | 4.8
CC(=O)c1ccc(NC(=O)CSc2nc(=O)cc(N)n2-c2ccccc2)cc1 | -2.8 | -14.5 | -30.5 | -1.4 | -63.9 | -36.3 | /
COc1ccc(Nc2nc(-c3cccs3)cs2)c(OC)c1 | 1.1 | 7.3 | -23.5 | -2.7 | -103.8 | -11.3 | /
COc1ccc2cc(-c3cc(C(=O)O)c4ccccc4n3)ccc2c1 | 0.3 | -14.9 | -344.5 | -4.1 | -97.4 | -18.5 | -351.0
O=C(COC(=O)/C=C/c1ccco1)Nc1cccc([N+](=O)[O-])c1 | 1.6 | 18.8 | / | -1.0 | 13.9 | / | /
COc1cc(N2Cc3ccccc3C2)ccc1C=O | 2.0 | 9.3 | -250.1 | -10.7 | -78.0 | -40.5 | -209.2
CCc1nc(SCC(=O)N2c3ccccc3CC2C)c2c(C)c(C)sc2n1 (stereo not drawn) | -0.5 | -7.7 | i | -9.8 | 5.6 | -56.0 | i
O=C(N/N=C/c1ccc(Cl)c([N+](=O)[O-])c1)c1cnccn1 | -1.5 | 3.0 | -2.4 | -2.1 | -14.7 | 7.8 | /
COCc1nnc(NC(=O)c2cccc(NC(=O)c3ccccc3)c2)s1 | 3.1 | -2.5 | -6.1 | -1.8 | 3.9 | -8.3 | /
COc1ccc(-c2cc3ccc(OC)cc3cn2)cc1 | 4.3 | 2.1 | -327.2 | 0.3 | -191.5 | -143.8 | -390.1
CCOC(=O)c1cc(CC)sc1N1C(=O)CC(Sc2ccccc2C(=O)O)C1=O (stereo not drawn) | 5.8 | -23.2 | 9.4 | -0.8 | 9.6 | 8.0 | /
COc1ccc(NC(=O)CCC(=O)N2CCC(c3ccccc3)=N2)cc1S(=O)(=O)N1CCCCC1 | / | / | / | 0.3 | 3.1 | / | /
CCC(C)c1ccc(-c2cc(C(=O)OCC(=O)Nc3cc(C)on3)c3ccccc3n2)cc1 (stereo not drawn) | 1.5 | -9.3 | i | 0.2 | -95.9 | -53.8 | -485.8
COc1cc(CN2CCN(CC3CC3)CC2CCO)cc(OC)c1 (stereo not drawn) | -3.9 | 9.0 | 12.5 | -2.3 | -8.1 | -3.9 | /
CCCCCc1c(C)nc(Nc2nc(C)c3cc(OC)ccc3n2)[nH]c1=O | 5.7 | 7.1 | 39.0* | -5.9 | -20.1 | 31.4 | 4.3
COc1ccccc1Cn1c(=O)c2ccccc2n2c(Sc3ncnc4sccc34)nnc12 | -1.3 | 9.7 | 35.1* | -1.6 | -27.3 | 13.8 | 17.6
CCc1ccc(NC(=O)c2cnn(-c3ccccc3)c2C2CCNCC2)cc1 | 3.3 | 21.0 | -16.3 | -2.2 | 12.3 | -5.0 | /
SMILES | NR2E3 ag-1 | GASC-1 inh | 697 NFkB inh | GalR3 antag | NR2E3 ag-2 | Jurkat NFkB inh | 697 NFkB conf
COc1ccc2nc(Sc3c([N+](=O)[O-])nc(C)n3Cc3ccccc3)[nH]c2c1 | -1.8 | 3.4 | 38.8* | -2.3 | / | -8.9 | 47.0*
COc1ccc(C2=Nc3ccccc3NC(=O)C2N(C(=O)c2cnc(C)cn2)c2ccc(N3CCOCC3)cc2)cc1 (stereo not drawn) | / | / | / | -1.8 | -17.3 | / | /
O=C(N/N=C(\c1ccccc1)c1cccnc1)c1cc(O)ccc1O | -5.5 | 6.0 | 16.4 | 0.2 | / | -1.9 | /
COc1ccc(-c2ccoc2)cc1[C@H]1[C@H]2C=CC[C@@H](C)[C@@H]2C(=O)N1Cc1ccccc1 | -0.3 | 2.4 | 46.5* | -7.3 | 3.4 | 6.5 | 39.5*
O=C(O)/C=C/c1ccc(S(=O)(=O)Nc2ccc(OCc3ccccc3)cc2)cc1 | -0.5 | 5.0 | 10.7 | -7.8 | -20.2 | 6.9 | /
CCN(CC)c1ccc(/C=C(\C#N)c2ccccn2)cc1 | 4.3 | -0.3 | -290.5 | / | -70.4 | -11.6 | -428.2
O=C1CC(c2ccc3c(c2)OCO3)CN1 (stereo not drawn) | -1.9 | 7.5 | 38.3* | -3.5 | -21.0 | 24.1 | 11.8
Cc1c(C(=O)Nc2ccccc2[N+](=O)[O-])csc1-c1ccccc1 | -0.8 | -1.7 | -141.4 | 5.0 | -169.7 | -137.8 | /
Cc1cc(C)c2nc(NC(=O)C3CSC4(C)CCC(=O)N34)sc2c1 (stereo not drawn) | -2.3 | -2.7 | 47.5* | -3.7 | -10.9 | -7.5 | 45.5*
CN(C)C(=O)CCc1nc(-c2ccc(C(C)(C)C)cc2)no1 | 0.6 | 3.9 | 81.4* | -1.7 | 69.7 | -67.1 | 77.2*
CCn1c(SCC(=O)Nc2ccc(-c3nc4ccc(C)cc4s3)cc2)nnc1-c1ccccc1 | -19.5 | 56.9 | -325.9 | / | / | -76.3 | -189.2
O=C(Nc1cccc(Br)c1)c1ccc2c(c1)SC1=NS(=O)(=O)CCN12 | 3.3 | -0.7 | 46.0* | 2.9 | -3.2 | -1.1 | 40.6*
CCOc1ccc(CNC(=O)c2cc3oc4ccccc4c3n2C)cc1 | 0.2 | 4.2 | -389.0 | -3.3 | -46.3 | -59.5 | -185.9
CCC(=O)Nc1cccc(-c2nc3ccc(C)cc3o2)c1 | 1.3 | 9.4 | -72.8 | 1.9 | -107.7 | -67.2 | /
COc1ccc(NC(=O)c2ccc(Br)o2)cc1 | 3.3 | 9.2 | -43.0 | -7.2 | -79.0 | -63.7 | /
CCC(C)NC(=O)c1ccc(-n2c(=S)[nH]c3ccccc3c2=O)cc1 (stereo not drawn) | 3.4 | -0.7 | 40.6* | -0.1 | -26.1 | 14.3 | 0.6
